According to ChEMBL document CHEMBL2407075, “Sulphonamido-quinoxalines: search for anticancer agent” (Eur J Med Chem, 2013):

Legend:
Format in all cases: functional
UO-31 [1] = assay: Growth inhibition of human UO31 cells assessed as cell growth at 10^-4 M after 48 hrs by sulforhodamine B assay; details: UO-31, 48 h, read-out: Activity
TK-10 = assay: Growth inhibition of human TK10 cells assessed as cell growth at 10^-4 M after 48 hrs by sulforhodamine B assay; details: TK-10, 48 h, read-out: Activity
[2] = Growth inhibition of human NCI-ADR-RES cells assessed as cell growth at 10^-4 M after 48 hrs by sulforhodamine B assay; details: read-out: Activity
COLO 205 = assay: Growth inhibition of human COLO205 cells assessed as cell growth at 10^-4 M after 48 hrs by sulforhodamine B assay; details: COLO 205, 48 h, read-out: Activity
Summary of the method: (§1)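 Five-dose NCI-60 run (0.01, 0.1, 1, 10 and 100 µM, as 10-fold dilutions from a DMSO stock made at 400× the top final level). Cells were grown in RPMI 1640 with 5% FBS and 2 mM glutamine and plated for 24 h. They were then exposed for 48 h at 37 °C and 5% CO2. TCA fixation was followed by SRB staining with A515 read-out. Percent growth was taken relative to time-zero and control plates.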

DU-145 = assay: Growth inhibition of human DU145 cells assessed as cell growth at 10^-5 M after 48 hrs by sulforhodamine B assay; details: DU-145, 48 h, read-out: Activity; summary of the method: as §1
SK-MEL-5 = assay: Growth inhibition of human SK-MEL-5 cells assessed as cell growth at 10^-5 M after 48 hrs by sulforhodamine B assay; details: SK-MEL-5, 48 h, read-out: Activity
UACC-257 = assay: Growth inhibition of human UACC257 cells assessed as cell growth at 10^-5 M after 48 hrs by sulforhodamine B assay; details: UACC-257, 48 h, read-out: Activity
U-251 [3] = assay: Growth inhibition of human U251 cells assessed as cell growth at 10^-5 M after 48 hrs by sulforhodamine B assay; details: U-251, 48 h, read-out: Activity
HOP-62 [4] = assay: Growth inhibition of human HOP62 cells assessed as cell growth at 10^-5 M after 48 hrs by sulforhodamine B assay; details: HOP-62, 48 h, read-out: Activity
Summary of the method: (§2)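 Five-dose screen at NCI. Cells in RPMI 1640 with 5% FBS and 2 mM L-glutamine, seeded at 5000–40,000 cells/well and grown 24 h at 37 °C, 5% CO2 before dosing, with time-zero plates TCA-fixed. Drug diluted from DMSO stock to 0.01, 0.1, 1, 10 and 100 µM final, 48 h. Cells fixed with cold TCA (10% final), stained with 0.4% SRB and read at 515 nm. Percent growth from Tz, control and test absorbances; GI50, TGI and LC50 from dose-response curves.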

PC-3 = assay: Growth inhibition of human PC3 cells assessed as cell growth at 10^-6 M after 48 hrs by sulforhodamine B assay; details: PC-3, 48 h, read-out: Activity
UO-31 [5] = assay: Growth inhibition of human UO31 cells assessed as cell growth at 10^-6 M after 48 hrs by sulforhodamine B assay; details: UO-31, 48 h, read-out: Activity
ACHN = assay: Growth inhibition of human ACHN cells assessed as cell growth at 10^-6 M after 48 hrs by sulforhodamine B assay; details: read-out: Activity; summary of the method: as §1
OVCAR-5 = assay: Growth inhibition of human OVCAR5 cells assessed as cell growth at 10^-6 M after 48 hrs by sulforhodamine B assay; details: OVCAR-5, 48 h, read-out: Activity
MOLT-4 = assay: Growth inhibition of human MOLT4 cells assessed as cell growth at 10^-6 M after 48 hrs by sulforhodamine B assay; details: MOLT-4, 48 h, read-out: Activity
SF-295 = assay: Growth inhibition of human SF295 cells assessed as cell growth at 10^-7 M after 48 hrs by sulforhodamine B assay; details: SF-295, 48 h, read-out: Activity
KM12 = assay: Growth inhibition of human KM12 cells assessed as cell growth at 10^-7 M after 48 hrs by sulforhodamine B assay; details: KM12, 48 h, read-out: Activity
RPMI-8226 = assay: Growth inhibition of human RPMI8226 cells assessed as cell growth at 10^-7 M after 48 hrs by sulforhodamine B assay; details: RPMI-8226, 48 h, read-out: Activity
SF-539 = assay: Growth inhibition of human SF539 cells assessed as cell growth at 10^-8 M after 48 hrs by sulforhodamine B assay; details: SF-539, 48 h, read-out: Activity
UO-31 [6] = assay: Growth inhibition of human UO31 cells after 48 hrs by sulforhodamine B assay; details: UO-31, 48 h; for CC50: read-out: LC50 (the source's name)
Summary of the method: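 NCI-60 screen. Cells grown in RPMI 1640 with 5% FBS and 2 mM L-glutamine, plated at 5000–40,000 cells/well and preincubated 24 h at 37 °C, 5% CO2. A time-zero plate is TCA-fixed at drug addition. DMSO stocks diluted in medium; five concentrations (0.01, 0.1, 1, 10, 100 µM). Exposure 48 h, then cold TCA fixation and 0.4% SRB staining, absorbance at 515 nm. GI50 is taken from the growth-percentage curve relative to time zero and control.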

RXF 393 = assay: Growth inhibition of human RXF393 cells after 48 hrs by sulforhodamine B assay; details: RXF 393, 48 h; for CC50: read-out: LC50 (the source's name)
Summary of the method: (§3)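 Adherent cells in RPMI 1640 with 5% FBS and 2 mM L-glutamine were plated at 5000–40,000 cells/well and grown 24 h. Five concentrations (0.01–100 µM, DMSO stock) were added for 48 h at 37 °C. Cells were fixed with cold TCA (10% final) and stained with SRB, read at 515 nm. GI50 came from log concentration–growth curves against time-zero and control plates.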

CAKI-1 = assay: Growth inhibition of human CAKI-1 cells after 48 hrs by sulforhodamine B assay; details: CAKI-1, 48 h, read-out: LC50 (the source's name); summary of the method: as §3
UACC-62 = assay: Growth inhibition of human UACC62 cells after 48 hrs by sulforhodamine B assay; details: UACC-62, 48 h, read-out: LC50 (the source's name)
U-251 [7] = assay: Growth inhibition of human U251 cells after 48 hrs by sulforhodamine B assay; details: U-251, 48 h; for CC50: read-out: LC50 (the source's name); summary of the method: as §3
HOP-62 [8] = assay: Growth inhibition of human HOP62 cells after 48 hrs by sulforhodamine B assay; details: HOP-62, 48 h; for CC50: read-out: LC50 (the source's name); summary of the method: as §2
SR = assay: Growth inhibition of human SR cells after 48 hrs by sulforhodamine B assay; details: for CC50: read-out: LC50 (the source's name)
Summary of the method: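 Leukemia suspension cells in RPMI 1640 with 5% FBS and 2 mM L-glutamine were plated at 5000–40,000 cells/well and grown 24 h. Five concentrations (0.01–100 µM) were given for 48 h at 37 °C. Settled cells were fixed with 80% TCA (16% final) and SRB-stained, read at 515 nm. GI50 came from dose–response curves against time-zero and control plates.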

| SMILES | growth at 100 µM (UO-31 [1]) | growth at 100 µM (TK-10) | growth at 100 µM [2] | growth at 100 µM (COLO 205) | growth at 10 µM (DU-145) | growth at 10 µM (SK-MEL-5) | growth at 10 µM (UACC-257) | growth at 10 µM (U-251 [3]) | growth at 10 µM (HOP-62 [4]) | growth at 1 µM (PC-3) | growth at 1 µM (UO-31 [5]) | growth at 1 µM (ACHN) | growth at 1 µM (OVCAR-5) | growth at 1 µM (MOLT-4) | growth at 0.1 µM (SF-295) | growth at 0.1 µM (KM12) | growth at 0.1 µM (RPMI-8226) | growth at 0.01 µM (SF-539) | CC50 (UO-31 [6]) | CC50 (RXF 393) | other results |
| --- | --- | --- | --- | --- | --- | --- | --- | --- | --- | --- | --- | --- | --- | --- | --- | --- | --- | --- | --- | --- | --- |
| O=S(=O)(Nc1ccc(Cl)cc1)c1ccc2nc(-c3ccccc3)c(-c3ccccc3)nc2c1 | 75% | 86% | 69% | 73% | 26% | -99% | -24% | -5% | 13% | 63% | 90% | 96% | 90% | 86% | 90% | 94% | 101% | 99% | > 100 µM | > 100 µM | TGI (UO-31 [6]): > 100 µM; CC50 (CAKI-1): > 100 µM; CC50 (UACC-62): > 100 µM; CC50 (U-251 [7]): > 100 µM; GI50 (HOP-62 [8]): 3.95 µM; TGI (HOP-62 [8]): > 100 µM; CC50 (HOP-62 [8]): > 100 µM; CC50 (SR): > 100 µM |
| O=S(=O)(Nc1ccccn1)c1ccc2nc(-c3ccccc3)c(-c3ccccc3)nc2c1 | 59% | 54% | 58% | 57% | 31% | -93% | -25% | 2% | 16% | 60% | 85% | 94% | 104% | 80% | 91% | 99% | 104% | 96% | > 100 µM | > 100 µM | GI50 (RXF 393): 2.14 µM; CC50 (CAKI-1): > 100 µM; CC50 (UACC-62): > 100 µM; GI50 (U-251 [7]): 2.61 µM; TGI (U-251 [7]): > 100 µM; CC50 (U-251 [7]): > 100 µM; GI50 (HOP-62 [8]): 4.54 µM; TGI (HOP-62 [8]): > 100 µM; CC50 (HOP-62 [8]): > 100 µM; GI50 (SR): 1.4 µM; CC50 (SR): > 100 µM |
